According to ChEMBL document CHEMBL1151781, “Selectivity of inhibitors of endocannabinoid biosynthesis evaluated by activity-based protein profiling” (Bioorg Med Chem Lett, 2008):
Active and inactive are the calls of the source. No cut-off for these calls is given here.

How the values were obtained:
[1] = biological target: T1, Platelet-activating factor acetylhydrolase (Mus musculus) (UniProt Q60963); test: Inhibition of PLA2g7 in mouse brain assessed as reduction in spectral count at 5 uM treated for 30 mins by ABPP-MudPIT assay relative to control; format: tissue-based
T1 sequence (whole entry): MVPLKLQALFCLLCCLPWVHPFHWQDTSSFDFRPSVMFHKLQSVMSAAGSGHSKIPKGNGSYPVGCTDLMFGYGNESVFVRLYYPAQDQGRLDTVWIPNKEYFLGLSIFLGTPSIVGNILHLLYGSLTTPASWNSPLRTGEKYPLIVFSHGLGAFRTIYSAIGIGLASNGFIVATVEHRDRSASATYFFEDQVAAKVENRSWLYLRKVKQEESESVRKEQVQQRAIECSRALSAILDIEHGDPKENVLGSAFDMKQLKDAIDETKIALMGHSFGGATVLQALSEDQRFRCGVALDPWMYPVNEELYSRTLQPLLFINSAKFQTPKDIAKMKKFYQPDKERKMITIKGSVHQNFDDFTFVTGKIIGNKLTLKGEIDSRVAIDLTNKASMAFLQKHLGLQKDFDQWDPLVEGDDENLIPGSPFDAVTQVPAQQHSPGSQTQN
Outline: (§1)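 Mouse brain proteome was treated with inhibitor at the stated single concentration, or DMSO as control, for 30 min. FP-biotin (5 μM) was then added for 120 min, followed by avidin enrichment and LC-MS (ABPP-MudPIT). Runs were in triplicate. Only hydrolases with >15 average spectral counts in control were quantified. Blockade is the percent reduction in average spectral counts versus DMSO; >60% defined a target.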

[2] = biological target: Hormone-sensitive lipase (Mus musculus) (UniProt P54310); test: Inhibition of HSL in mouse brain assessed as reduction in spectral count at 50 uM treated for 30 mins by ABPP-MudPIT assay relative to control; format: tissue-based; outline: as §1
[3] = biological target: T2, Neutral cholesterol ester hydrolase 1 (Mus musculus) (UniProt Q8BLF1); test: Inhibition of KIAA1363 in mouse brain assessed as reduction in spectral count at 50 uM treated for 30 mins by ABPP-MudPIT assay relative to control; format: tissue-based; outline: as §1
T2 sequence (whole entry): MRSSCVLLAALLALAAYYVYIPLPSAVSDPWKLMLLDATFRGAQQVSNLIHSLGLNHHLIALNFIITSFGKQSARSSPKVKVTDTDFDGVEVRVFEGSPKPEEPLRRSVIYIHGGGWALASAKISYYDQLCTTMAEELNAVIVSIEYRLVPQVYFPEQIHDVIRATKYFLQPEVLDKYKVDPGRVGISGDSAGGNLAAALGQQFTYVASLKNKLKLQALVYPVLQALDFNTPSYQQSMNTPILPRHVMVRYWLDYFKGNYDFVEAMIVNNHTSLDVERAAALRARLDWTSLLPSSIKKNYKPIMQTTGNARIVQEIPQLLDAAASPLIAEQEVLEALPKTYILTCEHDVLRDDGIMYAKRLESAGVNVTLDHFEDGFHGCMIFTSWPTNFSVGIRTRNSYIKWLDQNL

[4] = biological target: Acetylcholinesterase (Mus musculus) (UniProt P21836); test: Inhibition of AChE in mouse brain assessed as reduction in spectral count at 5 uM treated for 30 mins by ABPP-MudPIT assay relative to control; format: tissue-based; outline: as §1
[5] = biological target: T3, Diacylglycerol lipase-alpha (Mus musculus) (UniProt Q6WQJ1); test: Inhibition of DAGLalpha in mouse brain assessed as >15 average spectral count at 50 uM treated for 30 mins by ABPP-MudPIT assay; format: tissue-based
T3 sequence (whole entry): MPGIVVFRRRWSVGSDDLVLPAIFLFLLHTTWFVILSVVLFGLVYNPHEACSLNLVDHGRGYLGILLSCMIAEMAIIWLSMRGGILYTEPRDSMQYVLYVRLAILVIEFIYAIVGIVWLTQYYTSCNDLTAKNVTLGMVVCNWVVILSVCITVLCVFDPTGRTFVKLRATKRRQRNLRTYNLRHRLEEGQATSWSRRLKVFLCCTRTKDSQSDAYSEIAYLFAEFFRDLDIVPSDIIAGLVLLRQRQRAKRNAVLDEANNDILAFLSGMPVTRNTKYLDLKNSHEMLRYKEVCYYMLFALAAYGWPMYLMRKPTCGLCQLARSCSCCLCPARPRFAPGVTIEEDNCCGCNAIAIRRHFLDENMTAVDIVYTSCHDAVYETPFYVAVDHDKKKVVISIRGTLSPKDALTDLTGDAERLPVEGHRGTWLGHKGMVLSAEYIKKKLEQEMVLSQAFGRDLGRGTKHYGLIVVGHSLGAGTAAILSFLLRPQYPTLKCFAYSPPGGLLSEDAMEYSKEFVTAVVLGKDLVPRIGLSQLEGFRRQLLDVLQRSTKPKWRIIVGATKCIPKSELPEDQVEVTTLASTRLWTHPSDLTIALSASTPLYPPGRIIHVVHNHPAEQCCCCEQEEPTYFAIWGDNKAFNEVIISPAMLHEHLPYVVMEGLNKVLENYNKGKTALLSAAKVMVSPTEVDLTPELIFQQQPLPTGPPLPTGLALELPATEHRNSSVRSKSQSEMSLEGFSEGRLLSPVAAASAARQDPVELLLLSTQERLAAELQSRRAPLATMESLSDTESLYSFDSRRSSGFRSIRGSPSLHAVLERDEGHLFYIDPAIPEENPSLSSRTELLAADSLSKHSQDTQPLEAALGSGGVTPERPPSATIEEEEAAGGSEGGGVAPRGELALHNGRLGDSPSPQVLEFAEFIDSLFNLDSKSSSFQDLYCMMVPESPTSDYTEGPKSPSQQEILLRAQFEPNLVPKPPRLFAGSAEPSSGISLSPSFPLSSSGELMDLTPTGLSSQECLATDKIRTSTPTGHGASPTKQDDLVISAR

[6] = biological target: T1, Platelet-activating factor acetylhydrolase (Mus musculus); settings: Brain, 50 uM
[7] = biological target: Tripeptidyl-peptidase 2 (Mus musculus) (UniProt Q64514); settings: Brain, 5 uM
[8] = biological target: T4, Lysophosphatidylserine lipase ABHD12 (Mus musculus) (UniProt Q99LR1); settings: Brain, 5 uM
T4 sequence (whole entry): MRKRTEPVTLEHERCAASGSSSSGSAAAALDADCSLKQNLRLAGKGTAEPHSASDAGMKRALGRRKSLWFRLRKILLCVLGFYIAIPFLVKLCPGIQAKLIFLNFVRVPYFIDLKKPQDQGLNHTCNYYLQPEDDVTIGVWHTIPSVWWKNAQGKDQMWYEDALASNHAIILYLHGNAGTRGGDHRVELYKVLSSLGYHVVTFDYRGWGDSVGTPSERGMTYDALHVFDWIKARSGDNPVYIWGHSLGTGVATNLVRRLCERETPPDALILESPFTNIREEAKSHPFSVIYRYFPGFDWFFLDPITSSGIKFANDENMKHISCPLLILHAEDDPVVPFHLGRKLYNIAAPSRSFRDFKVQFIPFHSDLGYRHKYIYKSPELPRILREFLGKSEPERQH

Chain of Tripeptidyl-peptidase 2 (Mus musculus) (Q64514 whole entry): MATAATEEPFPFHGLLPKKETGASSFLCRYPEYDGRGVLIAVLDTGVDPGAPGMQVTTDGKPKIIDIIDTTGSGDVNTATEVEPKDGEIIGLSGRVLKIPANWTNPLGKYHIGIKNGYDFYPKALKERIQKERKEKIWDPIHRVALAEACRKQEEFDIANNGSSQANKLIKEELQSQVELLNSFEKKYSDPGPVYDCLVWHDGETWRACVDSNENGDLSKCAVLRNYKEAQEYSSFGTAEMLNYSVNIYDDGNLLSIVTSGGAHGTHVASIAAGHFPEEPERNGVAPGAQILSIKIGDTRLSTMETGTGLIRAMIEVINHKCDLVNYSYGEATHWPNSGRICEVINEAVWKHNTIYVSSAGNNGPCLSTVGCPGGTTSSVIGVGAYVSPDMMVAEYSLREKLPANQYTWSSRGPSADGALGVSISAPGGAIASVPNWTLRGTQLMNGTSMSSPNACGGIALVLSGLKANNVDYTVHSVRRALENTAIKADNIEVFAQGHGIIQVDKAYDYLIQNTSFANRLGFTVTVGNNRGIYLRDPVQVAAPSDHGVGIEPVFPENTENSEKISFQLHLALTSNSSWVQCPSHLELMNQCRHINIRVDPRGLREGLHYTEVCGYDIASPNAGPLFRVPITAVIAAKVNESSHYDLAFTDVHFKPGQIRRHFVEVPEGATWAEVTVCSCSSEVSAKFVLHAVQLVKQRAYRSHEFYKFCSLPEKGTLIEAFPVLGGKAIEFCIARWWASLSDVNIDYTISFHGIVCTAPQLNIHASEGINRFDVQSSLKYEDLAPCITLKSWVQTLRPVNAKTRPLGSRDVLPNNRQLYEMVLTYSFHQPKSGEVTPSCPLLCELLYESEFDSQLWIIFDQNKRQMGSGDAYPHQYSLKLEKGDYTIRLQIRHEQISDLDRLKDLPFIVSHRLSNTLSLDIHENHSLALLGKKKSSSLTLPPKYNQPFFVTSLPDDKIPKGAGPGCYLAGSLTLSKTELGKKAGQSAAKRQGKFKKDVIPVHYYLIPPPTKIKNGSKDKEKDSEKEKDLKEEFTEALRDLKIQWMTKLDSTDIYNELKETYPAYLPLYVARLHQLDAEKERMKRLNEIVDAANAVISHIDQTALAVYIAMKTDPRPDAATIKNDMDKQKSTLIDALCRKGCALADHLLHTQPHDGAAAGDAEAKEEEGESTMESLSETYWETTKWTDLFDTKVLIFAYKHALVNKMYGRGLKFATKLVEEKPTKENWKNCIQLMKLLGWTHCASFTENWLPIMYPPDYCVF
Chain of Acetylcholinesterase (Mus musculus) (P21836 whole entry): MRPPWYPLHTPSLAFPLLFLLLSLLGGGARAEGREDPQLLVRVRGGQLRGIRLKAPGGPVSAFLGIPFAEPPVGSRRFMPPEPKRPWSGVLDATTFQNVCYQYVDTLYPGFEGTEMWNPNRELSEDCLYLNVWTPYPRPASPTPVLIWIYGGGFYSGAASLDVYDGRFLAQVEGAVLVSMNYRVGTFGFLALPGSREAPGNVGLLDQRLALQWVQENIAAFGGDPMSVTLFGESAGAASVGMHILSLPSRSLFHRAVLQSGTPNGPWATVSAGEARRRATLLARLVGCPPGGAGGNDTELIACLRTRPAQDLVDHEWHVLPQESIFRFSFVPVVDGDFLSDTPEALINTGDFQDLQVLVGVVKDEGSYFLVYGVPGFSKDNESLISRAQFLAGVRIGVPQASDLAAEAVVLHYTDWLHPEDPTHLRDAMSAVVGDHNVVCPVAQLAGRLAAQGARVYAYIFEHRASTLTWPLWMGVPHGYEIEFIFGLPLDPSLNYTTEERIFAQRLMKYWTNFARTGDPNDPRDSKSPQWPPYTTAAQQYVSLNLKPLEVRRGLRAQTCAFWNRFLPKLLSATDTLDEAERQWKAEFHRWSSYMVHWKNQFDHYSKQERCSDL
Chain of Hormone-sensitive lipase (Mus musculus) (P54310 whole entry): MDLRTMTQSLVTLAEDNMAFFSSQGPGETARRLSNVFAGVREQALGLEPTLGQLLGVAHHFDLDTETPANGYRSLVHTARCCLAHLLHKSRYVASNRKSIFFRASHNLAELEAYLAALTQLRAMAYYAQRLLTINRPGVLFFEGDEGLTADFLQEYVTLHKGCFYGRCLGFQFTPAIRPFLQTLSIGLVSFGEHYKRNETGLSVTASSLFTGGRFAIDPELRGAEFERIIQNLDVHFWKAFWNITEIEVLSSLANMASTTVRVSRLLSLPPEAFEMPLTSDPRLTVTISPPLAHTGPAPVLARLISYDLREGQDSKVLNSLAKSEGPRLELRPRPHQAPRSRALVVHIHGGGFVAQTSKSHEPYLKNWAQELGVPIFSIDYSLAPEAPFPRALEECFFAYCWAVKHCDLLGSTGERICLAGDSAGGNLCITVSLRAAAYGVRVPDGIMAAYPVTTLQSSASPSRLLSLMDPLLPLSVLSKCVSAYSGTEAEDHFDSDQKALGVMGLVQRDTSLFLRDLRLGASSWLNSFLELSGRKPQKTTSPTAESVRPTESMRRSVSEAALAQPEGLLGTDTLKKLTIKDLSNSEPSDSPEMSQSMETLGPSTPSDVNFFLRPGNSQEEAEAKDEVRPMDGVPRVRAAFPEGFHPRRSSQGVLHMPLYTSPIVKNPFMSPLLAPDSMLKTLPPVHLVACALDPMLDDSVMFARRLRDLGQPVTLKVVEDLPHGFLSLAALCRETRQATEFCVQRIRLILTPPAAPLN

Compound | inhibition [1] [%] | inhibition [2] [%] | inhibition [3] [%] | inhibition [4] [%] | Activity [5] | inhibition [6] [%] | inhibition [7] [%] | inhibition [8] [%]
O=C(NCCCCCCNC(=O)ON=C1CCCCC1)ON=C1CCCCC1 | > 60 | < 60 | > 60 | > 60 | inactive |  |  | 
CCCCCCCCCCC[C@@H](C[C@@H]1OC(=O)[C@H]1CCCCCC)OC(=O)[C@H](CC(C)C)NC=O [ORLISTAT] |  |  |  |  | inactive | > 60 | > 60 | > 60
